Measured values as given in ChEMBL document CHEMBL3244143, “Synthesis and gastric antisecretory properties of an 8-aza-and a 10-oxa-8,12-secoprostaglandin” (1978).

Key:
Rattus norvegicus [1] = experiment: Antisecretory activity in rat assessed as decrease in volume of gastric secretion at 1.5 mg/kg, sc immediately after surgery and again 2 hrs later measured after 4 hrs of pyloric ligation; format: functional, Stomach; set-up: scale not given: the % may be the effect or the level left; conditions: route subcutaneous
Outline: (§1)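 Pylorus-ligated rats under ether anesthesia via midline incision; 1.5 mg/kg sc given immediately after surgery and again 2.0 h later (total 3 mg/kg), diluted in phosphate buffer pH 7.4, 1 mL/kg. Six rats per compound plus vehicle control group. Killed 4 h after ligation; gastric volume measured, contents centrifuged 5000 rpm 10 min, supernatant titrated with 0.1 N NaOH to pH 7.0 (mequiv); % change vs control.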

Rattus norvegicus [2] = experiment: Antisecretory activity in rat assessed as decrease in total acid at 1.5 mg/kg, sc immediately after surgery and again 2 hrs later measured after 4 hrs of pyloric ligation; format: functional; set-up: scale not given: the % may be the effect or the level left; conditions: route subcutaneous; outline: as §1

| SMILES | Activity (Rattus norvegicus [1]) [%] | Activity (Rattus norvegicus [2]) [%] |
| --- | --- | --- |
| CCCCCC(O)/C=C/CCOC(=O)CCCCCCCC(=O)OC (stereo not given) | 25 | 34 |
| CCCCC[C@H](O)/C=C/[C@H]1[C@H](O)CC(=O)[C@@H]1CCCCCCC(=O)O [ALPROSTADIL] | 74 | 96 |
| CCCCC[C@H](O)/C=C/[C@@H]1[C@@H](C/C=C\CCCC(=O)O)[C@@H](O)C[C@H]1O [DINOPROST] | 37 | 42 |
| CCCCCC(O)/C=C/CCCC(=O)N(C)CCCCCCC(=O)OC (stereo not given) | 21 | 32 |
| CCCCCC(O)/C=C/CCCC(=O)N(C)CCCCCCC(=O)O (stereo not given) | 25 | 25 |
